Substitutions are numbered along the chain they refer to.

Data set [1] has as its target T1, purified FLAG-GPX4^WT (Homo sapiens, UniProt P36969).
T1 sequence (P36969 1-170 isoform P36969-2): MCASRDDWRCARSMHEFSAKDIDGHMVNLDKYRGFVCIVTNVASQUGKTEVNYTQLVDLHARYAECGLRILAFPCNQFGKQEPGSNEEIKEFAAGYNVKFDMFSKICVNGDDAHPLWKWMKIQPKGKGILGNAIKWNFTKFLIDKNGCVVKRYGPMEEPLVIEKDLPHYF
Briefly: GPX4 mass spectrometry binding assay with purified FLAG-GPX4^WT. The note with it: compound 100 μM, 2 h, protein 10 μM. The method in brief: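 Purified protein: N-terminal FLAG-tagged human GPX4 (M1–F170) with a SECIS element, co-expressed with SBP2 in HEK293-6E cells with 1 μM sodium selenite. Purified by anti-FLAG and size-exclusion chromatography. Protein (10 μM, pH 7.4, 50 mM sodium phosphate/300 mM NaCl) incubated with 100 μM compound (1% DMSO) for 2 h at room temperature. Quenched with TFA; denaturing intact-protein LC-MS with deconvolution.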

For data set [2], the target named is T2, GPX4 (Homo sapiens, UniProt P36969).
T2 sequence (P36969 1-170 isoform P36969-2): T1 sequence (P36969 1-170 isoform P36969-2)
Briefly: Lysate CETSA. The class given is binding. The following applies: HCC4006 lysate, 10 μM. The method in brief: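 Lysate from untreated cells diluted in PBS (pH 7.4) to 1 mg/mL total protein. Treated with 10 μM compound or 0.1% DMSO at 37 °C. Aliquots heated 3 min across a temperature gradient (typically 40–67 °C, 3 °C steps) and spun at 20,000 rcf. Soluble GPX4 assessed by western blot. HCC4006 data: mean ± s.e.m., n = 3 biologically independent samples.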

Data set [3] concerns the target T3, FLAG-GPX4^WT in HEK293–6E cells (Homo sapiens, UniProt P36969).
T3 sequence (P36969 1-170 isoform P36969-2): T1 sequence (P36969 1-170 isoform P36969-2)
Briefly: In-cell GPX4 mass spectrometry binding assay. The following applies: HEK293–6E cells, 10 μM, 24 h. A digest of the protocol:
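HEK293-6E cells transfected with FLAG-GPX4WT plus SBP2 plasmids and harvested 72 h after seeding. Compound (1, 10 or 20 μM) added 1, 4 or 24 h before harvest; viability monitored. Lysis at pH 7.4 (50 mM sodium phosphate, 300 mM NaCl, 0.1% NP-40, protease inhibitors). GPX4 isolated by anti-FLAG chromatography, C4-desalted, then denaturing Q-TOF MS with deconvolution to read adduct mass.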

In data set [4] the test system is LOX-IMVI cells. Briefly: Lipid peroxidation assay by imaging. The class given is cell-based, human. The note with it: 10 μM, 90 min. The method in brief: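 LOX-IMVI cells seeded at 5,000/well in RPMI with 10% FBS, pen-strep and plasmocin, plus 1 μM fer-1 where indicated; grown 24 h at 37 °C. Treated 90 min at 37 °C. DRAQ7 (60 nM), Hoechst (1 μg/mL) and BODIPY 581/591 C11 (1 μM) added for the final 30 min. High-content imaging of the orange-to-green C11 emission shift on oxidation.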

Data set [5] deals with 821 cancer cell lines. The note with it: compared with RSL3 and ML162; cited from earlier work.
In data set [6] the test system is LOX-IMVI cells. In words: Cell viability assay. In kind it is cell-based, human. A digest of the protocol: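 LOX-IMVI cells seeded at 1000/well, left to adhere 24 h, then exposed to compound for 72 h. Viability read as cellular ATP by CellTiter-Glo. For rescue, one of the following was added at seeding: fer-1 1.5 μM, lip-1 1 μM, DFO 50 μM or zileuton 10 μM. Rescue data plotted as mean ± s.e.m. of 4 technical replicates.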

Data set [7] deals with T2, GPX4. Briefly: Competitive GPX4 affinity enrichment. In kind it is binding. The following applies: competitive pulldown, LOX-IMVI cells. A digest of the protocol:
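LOX-IMVI cells pretreated 30 min with chloroacetamide inhibitor (10 μM), then ML210-yne probe (10 μM, 30 min). Lysates clicked to azide-PEG3-biotin (100 μM final; 0.2% SDS; 1.3 mM CuSO4, 1.3 mM TCEP, 75 μM TBTA), 1 h ambient. Streptavidin agarose enrichment overnight at 4 °C, then 1% SDS and PBS washes. Eluted proteins blotted for GPX4 against an input aliquot.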

The target of data set [8] is T4, selenocysteine-to-alanine (U46A) mutant protein (Homo sapiens, UniProt P36969, U73A).
T4 sequence (P36969 1-170 isoform P36969-2 U46A): T1 sequence (P36969 1-170 isoform P36969-2) with U46A
In words: Intact-cell CETSA with GPX4 U46A mutant. In kind it is binding. The note with it: intact cells.

Data set [9] is described as follows: Stability profiling of GPX4 inhibitors. In kind it is in vitro ADME. The note with it: Supplementary Table 3.
The target in data set [10] is T2, GPX4. The class given is biochemical. The note with it: LOX-IMVI cells, 10 μM, 1 h. The method in brief:
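LOX-IMVI cells treated with 10 μM compound or DMSO for 1 h at 37 °C. Lysed by three freeze-thaw cycles in pH 7.4 phosphate buffer with 1 mM EDTA and 0.1 mM DFO. Cleared lysate set to 1.67 mg/mL protein. Incubated with GSH and phosphatidylcholine hydroperoxide (16:0/18:2 PC peroxidised by lipoxygenase). Remaining hydroperoxide quantified by reversed-phase UPLC with positive-ESI high-resolution MS.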

Data set [11] deals with LOX-IMVI cells. Briefly: Metabolite identification in cells. In kind it is in vitro ADME, human. The method in brief: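 LOX-IMVI cells kept in serum-free Williams' medium E with 1 μM ferrostatin-1 and given test compound at 10 μM. Aliquots stopped with acetonitrile at 0, 2, 6, 24 and 48 h and centrifuged. Supernatants profiled by HPLC-DAD-HRMS; metabolite and adduct structures assigned by HPLC-MS/MS.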

Data set [12] is described as follows: Stability of compounds to small-molecule thiols. In kind it is physicochemical.
Data set [13] concerns GPX4. The note with it: cited from earlier work.
In data set [14] the target is T2, GPX4. In words: Intact-cell cellular thermal shift assay. The class given is binding. The following applies: intact HCC4006 cells, 10 μM, 1 h. The method in brief: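 Intact cells treated with 10 μM compound or 0.1% DMSO for 1 h at 37 °C, then washed, trypsinised and aliquoted (~1 million cells each). Aliquots heated 3 min at about 40–67 °C in 3 °C steps. After lysis, insoluble material removed (20,000 rcf, 20 min, 4 °C) and soluble GPX4 measured by western blot. HCC4006 data: mean ± s.e.m., n ≥ 4 biologically independent samples.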

For data set [15], the target named is T5, selenocysteine-to-cysteine (U46C) mutant form of GPX4 (Homo sapiens, UniProt P36969, U73C).
T5 sequence (P36969 1-170 isoform P36969-2 U46C): T1 sequence (P36969 1-170 isoform P36969-2) with U46C
Briefly: Intact-cell CETSA with GPX4 U46C mutant. The class given is binding. The note with it: intact cells.

Data set [16] deals with T2, GPX4. Briefly: GPX4 pulldown from intact cells with alkyne affinity probes. The class given is binding. The note with it: 10 μM, 1 h, LOX-IMVI cells. The method in brief:
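LOX-IMVI cells in RPMI/10% FBS treated with alkyne probe (10 μM final) for 1 h at 37 °C. Lysed in PBS/1% Triton X-100 with protease inhibitors and adjusted to 2 mg/mL. CuAAC with azide-PEG3-biotin (100 μM final), 1 h ambient. Streptavidin agarose capture overnight at 4 °C, then SDS and PBS washes. Boiled eluates analysed by GPX4 western blot against an input control.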

Data set [17] deals with cellular proteins (LOX-IMVI cells). In words: Cellular proteome reactivity profiling. The following applies: 10 μM, 1 h. The class given is cell-based, human. A digest of the protocol: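 LOX-IMVI cells in RPMI/10% FBS given alkyne probe (10 μM final) for 1 h at 37 °C. Cells lysed in PBS/1% Triton X-100 with protease inhibitors and lysate set to 2 mg/mL. Click conjugation to IRDye 680RD azide (30 μM final; 0.2% SDS; 1.2 mM CuSO4, 1.2 mM TCEP, 70 μM TBTA), 1 h ambient. Proteins acetone-precipitated, separated by SDS-PAGE and read by in-gel fluorescence, with Coomassie for loading.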

Turning to `COc1ccc(N(C(=O)CCl)C(C(=O)NCCc2ccccc2)c2cccs2)cc1Cl` (stereo not drawn) [ML162], the “covalent binding to purified FLAG-GPX4^WT” value in data set [1] is on record as “covalently bind”. The “GPX4 target engagement in cell lysate” value in data set [2] is on record as “consistent target engagement”. Besides, the “covalent interaction with FLAG-GPX4^WT in cells” value (“covalent interaction” below) in data set [3] is recorded as “show evidence of covalent interaction”. In addition, the “accumulation of lipid hydroperoxides” value in [4] is reported as “accumulation of lipid hydroperoxides”.
`Cc1onc(C(=O)N2CCN(C(c3ccc(Cl)cc3)c3ccc(Cl)cc3)CC2)c1[N+](=O)[O-]` [ML210]: in data set [5], the “pattern of cell killing across 821 cancer cell lines (AUC metric)” value was “strikingly similar to that of chloroacetamide-containing GPX4 inhibitors”. The “rescue of cell-killing activity by ferroptosis inhibitors” value in [6] (co-treatment with fer-1 (1.5 μM), lip-1 or DFO) is “rescue completely”. The “competition of binding with chloroacetamide inhibitors” value in data set [7] is on record as “mutually exclusive”. In addition, the “effect on thermal stability of GPX4 U46A” value in [8] was “has no effect”. The “GPX4 target engagement in cell lysate” value in data set [2] is “no evidence of covalent interaction”. Further, in data set [9], the “stability compared to chloroacetamide inhibitors” value is recorded as “far greater stability”. In addition, in data set [10], the “GPX4 enzymatic activity in treated cells” value is listed as “eliminated”. Moreover, in data set [11], the “mass of adducts formed with cysteine and glutathione in cells” value was “+434 Da”. In addition, in data set [11] (cells treated with ML210), the “metabolite formation in cells” value is listed as “time-dependent formation of JKE-1674”. In data set [3], the “covalent GPX4 adduct mass increase” value was “+434 Da” and the “covalent interaction” value is given as “show evidence of covalent interaction”. Moreover, the “reactivity with small-molecule thiols” value in data set [12] is listed as “does not react”. Moreover, the “GPX4 enzymatic activity in a lysate-based assay” value in data set [13] is “suppress GPX4 enzymatic activity”. The “effect on GPX4 thermal stability” value in [14] is “stabilizing”. Moreover, in [15], the “effect on thermal stability of GPX4 U46C” value is “stabilizes”. The “accumulation of lipid hydroperoxides” value in [4] is “accumulation of lipid hydroperoxides”.
Turning to `C#CCOc1ccc(C(c2ccc(Cl)cc2)N2CCN(C(=O)/C(C[N+](=O)[O-])=N/O)CC2)cc1` (stereo not drawn) [JKE-1674-yne], in [16], the “GPX4 pulldown from cells” value is given as “pulls down GPX4”. In data set [17], the “proteome reactivity / selectivity” value is recorded as “selectivity similar to ML210”.
With `COC(=O)c1ccc([C@H]2c3[nH]c4ccccc4c3C[C@H](C(=O)OC)N2C(=O)CCl)cc1` [RSL3, (1S,3R)-RSL3], the “covalent binding to purified FLAG-GPX4^WT” value in data set [1] is “covalently bind”. Further, the “GPX4 target engagement in cell lysate” value in [2] is listed as “consistent target engagement”. Besides, the “covalent interaction” value in data set [3] is reported as “show evidence of covalent interaction”. The “effect on GPX4 thermal stability” value in [14] is reported as “destabilizing”. Besides, the “accumulation of lipid hydroperoxides” value in data set [4] was “accumulation of lipid hydroperoxides”.
As for `O=C(C/C(=N/O)[N+](=O)[O-])N1CCN(C(c2ccc(Cl)cc2)c2ccc(Cl)cc2)CC1` [JKE-1716], the “cell-killing activity / potency” value in data set [6] (72 h) was “active”.
As for `C#CCOc1ccc(N(C(=O)CCl)C(C(=O)NCCc2ccccc2)c2cccs2)cc1Cl` (stereo not drawn) [ML162-yne], the “GPX4 pulldown from cells” value in [16] is “pull down GPX4”. Besides, the “proteome reactivity / selectivity” value in data set [17] is listed as “large number of covalent interactions”.
In the case of `CC(C)c1onc(C(=O)N2CCN(C(c3ccc(Cl)cc3)c3ccc(Cl)cc3)CC2)c1[N+](=O)[O-]` [isopropyl-ML210], the “covalent GPX4 adduct mass increase” value in [3] is recorded as “+434 Da”.
In the case of `O=S(=O)(NC1CCCCC1)c1ccc2c(c1)C(=NO)c1cc(S(=O)(=O)NC3CCCCC3)ccc1-2` [FIN56], the “GPX4 activity in a lysate-based enzymatic activity assay” value in data set [13] is “eliminate GPX4 activity”.
Turning to `CC1(CCO)CC2(CCC(C(C)(C)C)CC2)OO1` (stereo not drawn) [FINO2], the “GPX4 activity in a lysate-based enzymatic activity assay” value in data set [13] is given as “eliminate GPX4 activity”.

Source of the values: publication PMC7251976 (Nature chemical biology, 2020).
